# Data as given in ChEMBL document CHEMBL2424614, “A novel p-terphenyl derivative inducing cell-cycle arrest and apoptosis in MDA-MB-435 cells through topoisomerase inhibition” (Eur J Med Chem, 2013).
# pIC50: −log10 of the molar value. Activity calls are given as the source filed them. No cut-off for these calls is given here.
# What was measured:
# MDA-MB-435 [1] = assay: Induction of apoptosis in human MDA-MB-435 cells assessed as early apoptotic cells at 0.5 uM after 24 hrs by annexin-V FITC/propidium iodide staining-based flow cytometry (reference value: 0.61 +/- 0.24%); assay type: functional
# Summary of the method: (§1)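 MDA-MB-435 cells treated 24 h, stained with annexin V-FITC/PI per kit instructions, analysed by flow cytometry. Quadrant statistics: lower right taken as apoptotic, upper right as necrotic or post-apoptotic necrotic. Representative of three similar experiments.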
# [2] = target: DNA topoisomerase 2-alpha (Homo sapiens) (UniProt P11388); assay: Induction of recombinant human DNA topoisomerase 2-alpha poisoning activity using pBR322 as substrate assessed as appearance of linear DNA at 100 uM after 30 mins by Agarose gel electrophoresis
# Summary of the method: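 Same format as the Topo IIα inhibition assay: 0.5 µg supercoiled pBR322 with 1 unit recombinant human Topo IIα. Incubated 37 °C for 30 min, stopped with 10% SDS, then proteinase K (50 µg/mL) for 20 min. Run on 1% agarose gel containing ethidium bromide, 5 V/cm, 2 h, TAE. Linear and nicked open circular DNA positions scored. At least duplicate.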
# MDA-MB-435 [3] = assay: Induction of apoptosis in human MDA-MB-435 cells assessed as PARP cleavage after 12 to 24 hrs by Western blotting analysis; assay type: functional, cell-based
# Summary of the method: (§2)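 Treated MDA-MB-435 cells lysed in ice-cold Tris-HCl pH 7.4 buffer with Triton, phosphatase and protease inhibitors. Lysates clarified, boiled in SDS loading buffer, run on 8-12% SDS-PAGE and blotted. Membranes blocked in 5% skim milk, probed with primary antibodies, then peroxidase secondaries with ECL detection. β-actin as loading control.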
# MDA-MB-435 [4] = assay: Induction of apoptosis in human MDA-MB-435 cells assessed as nuclear fragmentation at 0.25 to 1 uM by DAPI staining-based fluorscence microscopy; assay type: functional, cell-based
# Summary of the method: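 Treated MDA-MB-435 cells washed in ice-cold PBS, fixed 20 min in 4% paraformaldehyde, stained 30 min at 37 °C with DAPI (50 µg/mL) containing 100 µg/mL RNase A. After PBS washes, examined by fluorescence microscopy (excitation 340 nm, emission 488 nm).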
# MDA-MB-435 [5] = assay: Cell cycle arrest in human MDA-MB-435 cells assessed as accumulation at sub-G1 phase at 0.5 uM after 24 hrs by propidium iodide staining-based flow cytometry (reference value: 0.79%); assay type: functional
# MDA-MB-435 [6] = assay: Induction of apoptosis in human MDA-MB-435 cells assessed as late apoptotic cells at 0.5 uM after 24 hrs by annexin-V FITC/propidium iodide staining-based flow cytometry (reference value: 0.34 +/- 0.08%); assay type: functional; summary of the method: as §1
# MDA-MB-435 [7] = assay: Induction of apoptosis in human MDA-MB-435 cells assessed as early apoptotic cells at 1 uM after 24 hrs by annexin-V FITC/propidium iodide staining-based flow cytometry (reference value: 0.61 +/- 0.24%); assay type: functional; summary of the method: as §1
# MDA-MB-435 [8] = assay: Induction of apoptosis in human MDA-MB-435 cells assessed as dead cells at 0.5 uM after 24 hrs by annexin-V FITC/propidium iodide staining-based flow cytometry (reference value: 0.61 +/- 0.24%); assay type: functional
# MDA-MB-435 [9] = assay: Induction of apoptosis in human MDA-MB-435 cells assessed as viable cells at 1 uM after 24 hrs by annexin-V FITC/propidium iodide staining-based flow cytometry (reference value: 98.62 +/- 0.25%); assay type: functional; settings: MDA-MB-435, 24 h, read-out: Activity; summary of the method: as §1
# Bos taurus [10] = species on record: Bos taurus; assay: Induction of calf thymus DNA topoisomerase 1 poisoning activity using pBR322 as substrate assessed as appearance of nicked open circular DNA at 100 uM after 30 mins by Agarose gel electrophoresis
# Summary of the method: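 Calf thymus Topo I (1 unit) with 0.5 µg pBR322 in relaxation buffer (10 mM Tris-HCl pH 7.9, 150 mM NaCl, 0.1% BSA, 1 mM spermidine, 5% glycerol), 37 °C for 30 min. Stopped with 10% SDS, digested with proteinase K (50 µg/mL) 20 min, run on ethidium bromide-containing 1% agarose gel, 5 V/cm, 2 h. Nicked open circular and linear DNA positions scored; at least duplicate.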
# MDA-MB-435 [11] = assay: Cytotoxicity against human MDA-MB-435 cells assessed as growth inhibition after 72 hrs by MTT assay; assay type: functional, cell-based; settings: MDA-MB-435, 72 h
# Summary of the method: (§3)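 MTT assay: cells treated in triplicate with a range of concentrations for 72 h at 37 °C, 5% CO2. Medium replaced, MTT (5 mg/mL) added for 4 h, then SDS/isobutanol/HCl solubiliser overnight. Absorbance read at 590 nm. Inhibition calculated against control and blank wells; IC50 is concentration giving 50% growth inhibition; three independent experiments.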
# MDA-MB-435 [12] = assay: Induction of DNA damage in human MDA-MB-435 cells assessed as phosphorylation of ATM at Ser1981 at 0.5 uM after 12 hrs by Western blotting analysis; assay type: functional, cell-based; summary of the method: as §2
# MDA-MB-435 [13] = assay: Induction of apoptosis in human MDA-MB-435 cells assessed as late apoptotic cells at 1 uM after 24 hrs by annexin-V FITC/propidium iodide staining-based flow cytometry (reference value: 0.34 +/- 0.08%); assay type: functional; summary of the method: as §1
# [14] = target: DNA topoisomerase 2-alpha (Homo sapiens) (UniProt P11388); assay: Inhibition of recombinant human DNA topoisomerase 2-alpha assessed as supression of kDNA decatenation at 100 uM after 30 mins by agarose gel electrophoresis
# Summary of the method: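 ATP-dependent decatenation assay: 0.20 µg kDNA with 2 units Topo IIα at 37 °C for 30 min, 20 µL. Buffer: 50 mM Tris pH 8.0, KCl, 10 mM MgCl₂, 0.5 mM ATP, 0.5 mM DTT, 30 µg/mL BSA. Stopped with 10% SDS. Agarose gel scored for kDNA versus released minicircles.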
# Bos taurus [15] = species on record: Bos taurus; assay: Inhibition of calf thymus DNA topoisomerase 1-mediated relaxation of supercoiled pBR322 DNA at 10 to 100 uM after 30 mins by Agarose gel electrophoresis
# Summary of the method: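 Relaxation assay with 0.5 µg supercoiled pBR322 and 1 unit calf thymus Topo I, 20 µL. Buffer: 10 mM Tris–HCl pH 7.9, 150 mM NaCl, 0.1% BSA, 1 mM spermidine, 5% glycerol. Incubated 37 °C for 30 min; stopped with sarcosyl stop solution. 1% agarose gel, 5 V/cm, 2 h, TAE; ethidium bromide stain (0.5 µg/mL), UV. DMSO stocks. At least duplicate.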
# MDA-MB-435 [16] = assay: Induction of DNA damage in human MDA-MB-435 cells assessed as phosphorylation of p53 at Ser15 at 0.5 uM after 12 hrs by Western blotting analysis; assay type: functional, cell-based; summary of the method: as §2
# MDA-MB-435 [17] = assay: Cell cycle arrest in human MDA-MB-435 cells at 0.25 to 1 uM after 24 hrs by propidium iodide staining-based flow cytometry in presence of N-acetylcysteine; assay type: functional
# MDA-MB-435 [18] = assay: Induction of apoptosis in human MDA-MB-435 cells assessed as viable cells at 0.5 uM after 24 hrs by annexin-V FITC/propidium iodide staining-based flow cytometry (reference value: 98.62 +/- 0.25%); assay type: functional; settings: MDA-MB-435, 24 h, read-out: Activity; summary of the method: as §1
# LNCaP = assay: Cytotoxicity against human LNCAP cells assessed as growth inhibition after 72 hrs by MTT assay; assay type: functional, cell-based; summary of the method: as §3
# MDA-MB-435 [19] = assay: Induction of apoptosis in human MDA-MB-435 cells assessed as viable cells at 2 uM after 24 hrs by annexin-V FITC/propidium iodide staining-based flow cytometry (reference value: 98.62 +/- 0.25%); assay type: functional; settings: MDA-MB-435, 24 h, read-out: Activity; summary of the method: as §1
# Sequence of DNA topoisomerase 2-alpha (Homo sapiens) (P11388 whole entry): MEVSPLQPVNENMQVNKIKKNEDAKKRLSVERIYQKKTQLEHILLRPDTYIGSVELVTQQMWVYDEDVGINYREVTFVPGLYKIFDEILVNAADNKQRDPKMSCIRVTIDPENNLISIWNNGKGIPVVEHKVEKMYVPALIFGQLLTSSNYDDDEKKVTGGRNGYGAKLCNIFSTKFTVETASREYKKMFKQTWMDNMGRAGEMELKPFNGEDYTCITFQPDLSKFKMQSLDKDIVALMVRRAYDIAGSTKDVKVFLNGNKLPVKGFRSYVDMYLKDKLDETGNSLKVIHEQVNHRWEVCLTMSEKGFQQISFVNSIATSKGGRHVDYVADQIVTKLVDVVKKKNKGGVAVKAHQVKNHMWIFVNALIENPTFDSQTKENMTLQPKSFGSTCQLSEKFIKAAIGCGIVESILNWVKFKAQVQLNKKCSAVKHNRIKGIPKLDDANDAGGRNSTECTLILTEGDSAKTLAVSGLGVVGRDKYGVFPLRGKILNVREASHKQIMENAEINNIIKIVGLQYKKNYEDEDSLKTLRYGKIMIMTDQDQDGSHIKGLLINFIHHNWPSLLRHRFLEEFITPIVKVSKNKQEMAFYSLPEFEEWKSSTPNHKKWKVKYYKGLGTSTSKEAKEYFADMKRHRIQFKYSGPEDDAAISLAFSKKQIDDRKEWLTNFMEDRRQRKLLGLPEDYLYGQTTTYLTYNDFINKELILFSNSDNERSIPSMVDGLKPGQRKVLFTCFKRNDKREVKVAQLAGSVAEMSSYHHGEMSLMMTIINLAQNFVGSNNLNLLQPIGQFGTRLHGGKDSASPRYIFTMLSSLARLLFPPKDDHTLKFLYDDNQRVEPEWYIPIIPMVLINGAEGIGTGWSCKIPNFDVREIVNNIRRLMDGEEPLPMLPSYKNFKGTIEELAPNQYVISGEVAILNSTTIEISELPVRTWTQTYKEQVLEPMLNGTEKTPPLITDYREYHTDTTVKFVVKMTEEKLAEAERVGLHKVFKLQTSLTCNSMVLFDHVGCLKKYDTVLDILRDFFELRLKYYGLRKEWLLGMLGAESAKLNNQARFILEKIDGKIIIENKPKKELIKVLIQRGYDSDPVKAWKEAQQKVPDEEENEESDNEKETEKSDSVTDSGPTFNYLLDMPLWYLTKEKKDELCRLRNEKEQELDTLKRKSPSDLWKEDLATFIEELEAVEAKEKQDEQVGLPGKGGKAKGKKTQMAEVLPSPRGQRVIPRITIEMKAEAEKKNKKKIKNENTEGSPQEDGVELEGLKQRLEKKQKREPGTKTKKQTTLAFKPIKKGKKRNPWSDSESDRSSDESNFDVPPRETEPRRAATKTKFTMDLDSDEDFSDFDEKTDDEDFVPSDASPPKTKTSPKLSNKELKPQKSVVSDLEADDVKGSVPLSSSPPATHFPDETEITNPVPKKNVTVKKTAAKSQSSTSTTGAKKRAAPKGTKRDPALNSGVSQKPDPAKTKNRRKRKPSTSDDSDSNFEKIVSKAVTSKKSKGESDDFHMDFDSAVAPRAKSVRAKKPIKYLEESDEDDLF
smiles,measurement,setting,value
Oc1ccc(-c2ccc(-c3ccc(O)c(O)c3)cc2)cc1,Activity,MDA-MB-435 [1],8.01%
same,Activity,[2],inactive
same,Activity,MDA-MB-435 [3],Dose-dependent effect
same,Activity,MDA-MB-435 [4],Active
same,Activity,MDA-MB-435 [5],4.53%
same,Activity,MDA-MB-435 [6],7.79%
same,Activity,MDA-MB-435 [7],13.33%
same,Activity,MDA-MB-435 [8],1.27%
same,viability at 1 µM,MDA-MB-435 [9],76.3%
same,Activity,Bos taurus [10],inactive
same,pIC50,MDA-MB-435 [11],> 6.00
same,Activity,MDA-MB-435 [12],inactive
same,Activity,MDA-MB-435 [13],8.64%
same,inhibition,[14],Active
same,inhibition,Bos taurus [15],Active
same,Activity,MDA-MB-435 [16],inactive
same,Activity,MDA-MB-435 [17],Active
same,viability at 0.5 µM,MDA-MB-435 [18],81.6%
same,growth inhibition (GI),LNCaP,Active
same,viability at 2 µM,MDA-MB-435 [19],71.8%
